Data from ChEMBL document CHEMBL4334464, “From Phenylthiazoles to Phenylpyrazoles: Broadening the Antibacterial Spectrum toward Carbapenem-Resistant Bacteria” (J Med Chem, 2019).
Active and inactive are the calls of the source. No cut-off for these calls is given here.

Tests used:
Staphylococcus aureus [1] = experiment: Antibacterial activity against methicillin-resistant Staphylococcus aureus NRS123-USA400 clinical isolates over 14 serial passages by broth microdilution assay; format: functional, organism-based
Method in brief: (§1)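 MRSA USA400 was serially passaged over a 14-day period in the presence of each compound or control antibiotic. MIC was determined by broth microdilution after each passage. A four-fold rise in MIC was taken as a sign of resistance.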

[2] = Stability in human liver microsomes assessed as compound remaining incubated for 45 mins in absence of NADPH by LC/MS/MS analysis; format: ADME, Microsome; conditions: read-out: Stability
Method in brief: (§2)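 Two independent runs (1st and 2nd) were done at each time point, and the mean percent remaining is reported. Incubations were run both with and without NADPH. Half-life and intrinsic clearance (Clint) were derived from the time-course data.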

[3] = Stability in human liver microsomes assessed as compound remaining incubated for 45 mins in presence of NADPH by LC/MS/MS analysis; format: ADME, Microsome; conditions: read-out: Stability; method in brief: as §2
[4] = Apparent permeability across basolateral to apical side in human Caco2 cells after 2 hrs by LC/MS/MS analysis; format: ADME, cell-based; conditions: Caco-2
Staphylococcus aureus [5] = experiment: Antibacterial activity against methicillin-resistant Staphylococcus aureus NRS123-USA400 infected in mouse J774 cells assessed as reduction in intracellular bacterial cells at 2 times MIC incubated for 24 hrs followed by re-plating on TSA plate and measured after 18 to 22 hrs relative to control; format: functional; design: scale not given: the % may be the effect or the level left
Method in brief: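 J774 murine macrophages were infected with MRSA USA400 and then treated at 2×MIC for 24 h, in triplicate. The read-out was percent reduction in intracellular colony-forming units versus untreated infected cells.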

[6] = Stability in human liver microsomes assessed as compound remaining measured immediately in absence of NADPH by LC/MS/MS analysis; format: ADME, Microsome; conditions: read-out: Stability; method in brief: as §2
[7] = Efflux ratio of apparent permeability across basolateral to apical side over apical to basolateral side in human Caco2 cells after 2 hrs by LC/MS/MS analysis; format: ADME, cell-based; conditions: Caco-2
Staphylococcus aureus [8] = experiment: Potency index, ratio of compound effect to vancomycin effect for antibiofilm activity against methicillin-resistant Staphylococcus aureus NRS384-USA300 clinical isolates at 0.5 times MIC; format: functional
Salmonella enteritidis = experiment: Antibacterial activity against Salmonella enteritidis ATCC 14028 infected in mouse J774 cells assessed as reduction in intracellular bacterial cells at 2 times MIC incubated for 24 hrs followed by re-plating on TSA plate and measured after 18 to 22 hrs relative to control; format: functional, Salmonella enterica subsp. enterica serovar Enteritidis; design: scale not given: the % may be the effect or the level left
Method in brief: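 J774 murine macrophages infected with Salmonella enteritidis ATCC 14028, then treated at 2×MIC for 24 h, in triplicate. Read-out is the percent reduction in intracellular colony forming units versus the untreated control.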

[9] = Half life in human liver microsomes in absence of NADPH by LC/MS/MS analysis; format: ADME, Microsome
[10] = Stability in human liver microsomes assessed as compound remaining incubated for 30 mins in presence of NADPH by LC/MS/MS analysis; format: ADME, Microsome; conditions: read-out: Stability; method in brief: as §2
[11] = Stability in human liver microsomes assessed as compound remaining measured immediately in presence of NADPH by LC/MS/MS analysis; format: ADME, Microsome; conditions: read-out: Stability; method in brief: as §2
[12] = Half life in Sprague-Dawley rat at 5 mg/kg, iv administered as bolus dose measured over 12 hrs by LC-MS/MS analysis; format: ADME, organism-based; conditions: in vivo
[13] = Clearance in Sprague-Dawley rat at 5 mg/kg, iv administered as bolus dose measured over 12 hrs by LC-MS/MS analysis; format: ADME, organism-based; conditions: in vivo
[14] = Stability in human liver microsomes assessed as compound remaining incubated for 30 mins in absence of NADPH by LC/MS/MS analysis; format: ADME, Microsome; conditions: read-out: Stability; method in brief: as §2
[15] = Intrinsic clearance in human liver microsomes in presence of NADPH by LC/MS/MS analysis; format: ADME, Microsome; conditions: read-out: CLH
Staphylococcus aureus [16] = experiment: Antibacterial activity against methicillin-resistant Staphylococcus aureus NRS123-USA400 clinical isolates assessed as ratio of MIC after and before 10 serial passages by broth microdilution assay; format: functional; method in brief: as §1
Staphylococcus aureus [17] = experiment: Antibacterial activity against methicillin-resistant Staphylococcus aureus NRS123-USA400 clinical isolates assessed as ratio of MIC after and before 14 serial passages by broth microdilution assay; format: functional; method in brief: as §1
Staphylococcus aureus [18] = experiment: Antibacterial activity against methicillin-resistant Staphylococcus aureus NRS123-USA400 clinical isolates assessed as ratio of MIC after and before 8 serial passages by broth microdilution assay; format: functional; method in brief: as §1

SMILES | Activity (Staphylococcus aureus [1]) | remaining at 0.75 h [2] [%] | remaining at 0.75 h [3] [%] | Papp B→A at 2 h [4] [×10⁻⁶ cm/s] | Activity (Staphylococcus aureus [5]) [%] | remaining at 0 min [6] [%] | efflux ratio at 2 h [7] | Ratio (Staphylococcus aureus [8]) | Activity (Salmonella enteritidis) [%] | half-life [9] [h] | remaining at 0.5 h [10] [%] | remaining at 0 min [11] [%] | half-life [12] [h] | clearance [13] [mL/min] | remaining at 0.5 h [14] [%] | microsomal CLint [15] [µL/min/mg] | Ratio (Staphylococcus aureus [16]) | Ratio (Staphylococcus aureus [17]) | Ratio (Staphylococcus aureus [18])
C/C(=N\NC(=N)N)c1cnn(-c2ccc(C#CC3CCCC3)cc2)c1C | Active | 99 | 81 | 0.01 | 90 | 100 | 1 | 2 | 98 | 8.42 | 92 | 100 | 10.5 | 16.7 | 99 | 35.8 | – | – | –
C/C(=N\NC(=N)N)c1cnn(-c2ccc(C#Cc3ccccc3)cc2)c1C | – | – | – | – | – | – | – | – | 70 | – | – | – | – | – | – | – | 1 | – | –
C/C(=N\NC1=NCCN1)c1cnn(-c2ccc(C#CC3CCCC3)cc2)c1C | – | 97 | 79 | 0.15 | 98.4 | 100 | 1.5 | – | – | 20.3 | 92 | 100 | – | – | 97 | 42.3 | – | 2 | 1
